HIF act: HIF pathway transcriptional activation; U2OS HRE-luciferase reporter, luminescence; normalized: DMSO 0%, desferrioxamine 100%; 0.32% of 300,000 active; activation, % at 7.5 µM (by protocol);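 active = mean activation of at least 10% of the iron chelator positive control signal, with at least half of replicates also reaching 10%; inconclusive = mean and replicate majority disagree about reaching 10%; inactive = mean and most replicates under 10%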
SKKanGAS inh: inhibitors of SKKanGAS S. pyogenes growth in kanamycin (SK-promoter or general growth effect); BacTiter-Glo, 6 h; inhibition, % at 7.5 µM; 1.3% of 300,000 active; AID 1662;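 active = mean replicate score, as percent of positive control median, at least 50; inconclusive = mean below 50 but one replicate at or above 50; inactive = mean and every replicate below 50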;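 also: strain carries kanamycin resistance gene driven by streptokinase promoter and grows in 40 µg/ml kanamycin; loss of luminescence reflects streptokinase promoter inhibition or plain growth inhibition; 0% = median of DMSO wells and 100% = positive control at its reference dose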
CSC inhib: cancer stem cell inhibition. cancer stem cell-like cells viability, luminescence. AID 2717. 1.1% of 300,000 active. inhibition, % at 7.5 µM; in the data active = inhibition above about 75%; inconclusive = no clear call, values can overlap the other calls; tested in HMLE shEcad cells
T cruzi inh: T. cruzi replication inhibition; inhibition, % (concentration not given with the values); AID 1885; T. cruzi beta-gal in NIH3T3, luminescence, 90 h; 1.4% of 300,000 active;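 active = mean inhibition across valid replicates above about 55%, limit read from the data; inconclusive = mean below that limit but half or more replicates reach it; inactive = mean below it, under half of replicates reach it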;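 also: signal also drops with host cell toxicity which is not excluded here; 0% = plate median of DMSO wells and 100% = zero luminescence signal; higher percent means less beta-gal luminescence so fewer parasites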
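System – NIH/3T3 host cells with β-galactosidase reporter T. cruzi · Doses – single 50 nL compound addition per well in DMSO · Reagent – 5000 T. cruzi trypomastigotes/well · Medium – Low-serum DMEM with 2% FBS · Timing – ≥90 h infection period, 3 h prior cell attachment · Evaluation – parasite load inhibition, % · Technique – GalScreen luminescence, 60 min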
PfHsp90 set2: growth inhibition of yeast expressing Plasmodium Hsp90; S. cerevisiae expressing PfHsp90, BacTiter-Glo ATP, 48 h; yeast lacking PDR1 and PDR3 efflux regulators; inhibition, % at 9.4 µM; 0.32% of 310,000 active; AID 504621;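 active = every replicate shows inhibition above about 80%, whatever the replicate mean, limit read from the data; inconclusive = mean inhibition reaches the set limit but some replicate falls short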;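 also: 0% = DMSO neutral controls and 100% = 20 µM radicicol positive controls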
Beta apoptosis: blocks beta cell apoptosis; 0.8% of 300,000 active; AID 435005; protection from apoptosis, % (test concentration not listed); INS-1E cytokine-induced death, ATP luminescence, 48 h; percent of positive-control rescue, neutral wells zero;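 active = Every replicate reaches about 75%, or at least half do and their mean reaches it too, limit read from the data; inconclusive = At least half of replicates reach the limit but their mean does not; inactive = Under half of replicates reach the limit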;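 also: 0% = cytokine-treated negative control wells and 100% = positive control rescue; higher means more ATP so stronger rescue from cytokine killing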
* marks the source's active call; other numbers are inactive results. Hits are enriched below; roughly 3.6% of the tested compounds scored in any of these assays.

`CC(C(=O)OCC(=O)N(C)C1(C#N)CCCCC1)N1C(=O)c2ccccc2C1=O` (centres undefined) gave CSC inhib -16, PfHsp90 set2 6 and Beta apoptosis -6.
Screening CN(C)CCN(C(=O)c1ccc(S(=O)(=O)N2CCc3ccccc32)cc1)c1nc2ccc(F)cc2s1 returned HIF act 1, SKKanGAS inh 9, CSC inhib 3, T cruzi inh 63*, PfHsp90 set2 4 and Beta apoptosis 8.
Screening O=C(NCc1ccccc1)C1=C[C@@H](c2csc3ccccc23)C[C@@H](OCCCCO)O1 returned HIF act 0, SKKanGAS inh 13, CSC inhib 14, T cruzi inh 44 and Beta apoptosis 116*.
`Cc1n[nH]c(C)c1CCOc1ccc(C(C)C)cc1` gave HIF act 1, SKKanGAS inh 96*, T cruzi inh 12, PfHsp90 set2 -15 and Beta apoptosis 9.
Screening CCOC(=O)c1ccc(NC(=O)c2ccc(OC(C)C)c(OC)c2)cc1 returned HIF act -1, SKKanGAS inh -5, CSC inhib -23, T cruzi inh 9 and Beta apoptosis 0.
For CCc1cc2c(Nc3ccc(O)cc3)nc(C)nc2s1 the results were HIF act -14, SKKanGAS inh 11, CSC inhib 9, T cruzi inh -1, PfHsp90 set2 -1 and Beta apoptosis -3.
Screening Cc1ccc(S(=O)(=O)c2c(C)nn(C(C)(C)C)c2OC(=O)c2ccc(Br)o2)cc1 returned HIF act 2, SKKanGAS inh 4, CSC inhib 91*, T cruzi inh 2, PfHsp90 set2 -17 and Beta apoptosis -12.
`O=C(Cn1ncc(Cl)c(Cl)c1=O)c1ccc(Cl)cc1` gave HIF act -5, SKKanGAS inh -3, CSC inhib 49, T cruzi inh 75*, PfHsp90 set2 -20 and Beta apoptosis -35.
Screening O=C(CCCSc1ccccc1)Nc1ccc(Cl)c(S(=O)(=O)N2CCOCC2)c1 returned PfHsp90 set2 15 and Beta apoptosis -3.
COc1ccccc1C(c1nnnn1Cc1ccco1)N1CCN(c2cccc(C)c2C)CC1 (centres undefined) was read as HIF act -1, SKKanGAS inh 27, CSC inhib 42, T cruzi inh 74*, PfHsp90 set2 -27 and Beta apoptosis 6.
O=c1c(Cl)c(Cl)cnn1Cc1ccc(F)cc1 was read as HIF act 0, SKKanGAS inh 2, CSC inhib -23, T cruzi inh -18, PfHsp90 set2 -44 and Beta apoptosis 112*.
CCOc1cc(/C=C2\N=C(SC(C)C(N)=O)N(c3ccc(OC(F)F)cc3)C2=O)ccc1O (centres undefined) was read as HIF act 0, SKKanGAS inh 26, CSC inhib 103*, T cruzi inh -15, PfHsp90 set2 20 and Beta apoptosis 17.
For Cc1cccc(N=Nc2c(C)nn(-c3ccccc3)c2N)c1C the results were HIF act 1, SKKanGAS inh 57*, CSC inhib 50, T cruzi inh 14, PfHsp90 set2 -20 and Beta apoptosis -7.
Screening O=C1NC(Cc2ccccc2)c2nc3ccc(F)cc3c(=O)n2-c2cc(Cl)ccc21 (centres undefined) returned Beta apoptosis -3.
For CN(C)C(CNC(=O)c1cc(-c2ccco2)nc2ccccc12)c1ccccc1 (centres undefined) the results were CSC inhib -13, PfHsp90 set2 -9 and Beta apoptosis -3.
For O=C(NCCCSc1ccccc1)c1cc(Cl)ccc1O the results were HIF act 0, SKKanGAS inh 16, T cruzi inh -4, PfHsp90 set2 -32 and Beta apoptosis 0.
COc1cc(NC(=O)c2cc3nc(-c4ccccc4)cc(-c4ccccc4)n3n2)cc(OC)c1OC was read as HIF act -1, SKKanGAS inh 54*, CSC inhib 10, T cruzi inh 10, PfHsp90 set2 -13 and Beta apoptosis 30.
Screening NC(=O)CC(NC(=O)Cc1ccc(Br)cc1)c1ccc(NC2CCCCCCC2)c([N+](=O)[O-])c1 (centres undefined) returned PfHsp90 set2 -13.
For O=C(CN1CCN(CC(=O)c2ccccc2)CC1)c1ccccc1 the results were PfHsp90 set2 17.
Screening COc1ccc(OCC(=O)NCCc2c[nH]c3ccccc23)cc1 returned HIF act 0, SKKanGAS inh -10, CSC inhib 16, T cruzi inh 0, PfHsp90 set2 10 and Beta apoptosis -3.
Screening COc1cc([C@@H]2c3cc4c(cc3[C@@H](O[C@@H]3O[C@@H]5CO[C@@H](C)O[C@H]5[C@H](O)[C@H]3O)[C@H]3COC(=O)[C@H]23)OCO4)cc(OC)c1O returned HIF act 8, SKKanGAS inh 5, CSC inhib 64, T cruzi inh -18, PfHsp90 set2 11 and Beta apoptosis 11.
Screening O=C(Nc1ccc(Nc2ccncc2)cc1)c1ccc(Nc2ccnc3ccc([N+](=O)[O-])cc23)cc1[N+](=O)[O-] returned HIF act 1, SKKanGAS inh 54*, CSC inhib 27, T cruzi inh -2, PfHsp90 set2 5 and Beta apoptosis 81*.
CC1CCC(NC(=O)COC(=O)c2n[nH]c(=O)c3ccccc23)CC1 (centres undefined) was read as HIF act -13, SKKanGAS inh 2, CSC inhib 1, T cruzi inh -2 and Beta apoptosis -2.
For Cc1ccc(C#CC[N+]2(CC#Cc3ccc(C)cc3)CCCCC2)cc1 the results were HIF act 0, SKKanGAS inh -1, CSC inhib 16, T cruzi inh 74*, PfHsp90 set2 20 and Beta apoptosis 113*.
Screening CC(Oc1ccc(F)cc1)C(O)CCN(C)C (centres undefined) returned HIF act -1, SKKanGAS inh -7, CSC inhib 7, T cruzi inh 23, PfHsp90 set2 24 and Beta apoptosis -4.
S=c1[nH]nc(C2CCCCC2)n1/N=C/c1ccccc1Cl was read as HIF act -1, SKKanGAS inh 18, T cruzi inh -2 and PfHsp90 set2 -38.
`COc1ccc(CNCCc2ccccc2)cc1OCC(N)=O` gave HIF act 0, SKKanGAS inh -7, CSC inhib 14, T cruzi inh inconclusive, PfHsp90 set2 -2 and Beta apoptosis 5.
`O=C(NN1C(=O)c2cc(Br)ccc2NC1c1cc(Br)cc(Br)c1O)c1ccncc1` (centres undefined) gave HIF act 0, SKKanGAS inh 59*, CSC inhib 32, T cruzi inh 9, PfHsp90 set2 -7 and Beta apoptosis -12.

Screening results deposited in PubChem by Broad Institute.
